Measured values: PMC3498827 (The Biochemical journal, 2012)

Experiments:
Solubility = format: physicochemical; conditions: relative to original screening hit NCGC00186526
LmPYK = LmPYK (Leishmania mexicana, UniProt Q27686); assay: PYK inhibitor assay; format: biochemical
How it was run: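 Pre-incubation mix held at 25 °C: LmPYK 1.6 U/mL, 0.4 mM PEP, 3.2 U/mL lactate dehydrogenase and 0.2 mM NADH in 50 mM TEA pH 7.2, 100 mM KCl, 3 mM MgCl2, 10% glycerol. Test compound (final 50 µM, from DMSO stock) added last; buffer-only control. Every 20 min […], an aliquot was started with 0.2 mM ADP (final). A340 decrease followed for 2 min. Initial rate expressed as % of control.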

HsRPYK = HsRPYK (Homo sapiens, UniProt P30613); assay: Inhibition of HsRPYK; format: biochemical
Chemical stability = conditions: hydrolysis of the linkage to saccharin moiety
[1] = target: rabbit lactate dehydrogenase (Oryctolagus cuniculus, UniProt P13491); assay: Inhibition of coupling enzyme lactate dehydrogenase; format: biochemical; conditions: active-site Lys56
[2] = target: Lys335Arg mutant of LmPYK (Leishmania mexicana, UniProt Q27686, K336R); assay: PYK inhibitor assay with Lys335Arg mutant; format: biochemical; conditions: 50 µM DBS, 0.4 mM PEP, identical assay conditions to wild-type
[3] = tested on: four human PYK isoenzymes; assay: Irreversible inhibition of human PYK isoenzymes; format: biochemical
wild-type LmPYK = wild-type LmPYK (Leishmania mexicana, UniProt Q27686); assay: qHTS / LmPYK activity assay; format: biochemical

HsRPYK, sequence (P30613 whole entry): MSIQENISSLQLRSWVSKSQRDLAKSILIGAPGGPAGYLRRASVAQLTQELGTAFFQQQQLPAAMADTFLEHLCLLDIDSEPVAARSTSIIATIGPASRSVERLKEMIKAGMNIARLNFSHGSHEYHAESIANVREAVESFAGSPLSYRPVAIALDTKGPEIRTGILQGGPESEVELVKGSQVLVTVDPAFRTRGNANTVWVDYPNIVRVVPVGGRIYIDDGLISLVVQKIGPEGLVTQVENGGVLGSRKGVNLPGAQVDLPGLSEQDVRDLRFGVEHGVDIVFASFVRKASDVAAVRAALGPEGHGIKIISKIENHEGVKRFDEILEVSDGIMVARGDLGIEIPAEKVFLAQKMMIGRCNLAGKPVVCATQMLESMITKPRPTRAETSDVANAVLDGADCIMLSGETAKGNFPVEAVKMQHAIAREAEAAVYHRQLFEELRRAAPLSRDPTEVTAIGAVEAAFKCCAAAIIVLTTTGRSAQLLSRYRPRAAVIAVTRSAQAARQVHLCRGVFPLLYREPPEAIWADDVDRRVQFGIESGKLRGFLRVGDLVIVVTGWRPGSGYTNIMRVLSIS

Row | Compound | solubility (Solubility) | time to maximal inhibition (LmPYK; 50 µM DBS, 25 °C) | inhibition at 50 µM (LmPYK; read-out: Maximal inhibition) | IC50 (HsRPYK) | stability (Chemical stability) | inhibition of rabbit lactate dehydrogenase [1] | change in activity over time [2] | irreversible inhibition [3] | IC50 (wild-type LmPYK)
1 | O=C(O)c1ccc(SC2=NS(=O)(=O)c3ccccc32)cc1 [DBS, 4-[(1,1-dioxo-1,2-benzothiazol-3-yl)sulfanyl]benzoic acid] | improved stability and solubility profiles | ~ 250 min | ~80% | 8 µM | improved stability and solubility profiles | inability of DBS to inhibit | essentially no change in activity over time | irreversibly inhibited | 
2 | Cc1ccc(C)c(OC2=NS(=O)(=O)c3ccccc32)c1 [NCGC00186526] |  |  |  |  |  |  |  |  | 10 µM
3 | Cc1ccc(C)c(SC2=NS(=O)(=O)c3ccccc32)c1 [NCGC00188411] |  |  |  |  | Stable |  |  |  | 5 µM
